Published values from different studies.
Protocols differ between the studies behind these lines.
PIK3CA E542K: Phosphatidylinositol 4,5-bisphosphate 3-kinase catalytic subunit alpha isoform (PIK3CA, Homo sapiens, UniProt P42336, E542K)
PIK3CA M1043I: Phosphatidylinositol 4,5-bisphosphate 3-kinase catalytic subunit alpha isoform (PIK3CA, Homo sapiens, UniProt P42336, M1043I)

| Compound | target | assay | conditions | quantity | value |
| --- | --- | --- | --- | --- | --- |
| CCCCC(=O)Nc1ccc(-c2ccc3ncn(CCC)c(=O)c3c2)cn1 | PIK3CA E542K | binding, competition with immobilised ligand | 0.5 µM | remaining binding | 96% |
| C=CC(=O)N1CCC([C@@H]2CCNc3c(C(N)=O)c(-c4ccc(Oc5ccccc5)cc4)nn32)CC1 | Phosphatidylinositol 4,5-bisphosphate 3-kinase catalytic subunit alpha isoform (PIK3CA, Homo sapiens, UniProt P42336, H1047Y) | enzyme activity, inhibitor | 1 µM | inhibition | 12% |
| COc1ccc2[nH]c3c4[nH]c5ccc(OC)cc5c4c4c(c3c2c1)C(=O)NC4=O | PIK3CA E542K | binding | 1 µM | remaining binding | 92% |
| N#Cc1ccc(NC(=O)Nc2ccccc2)cc1 | Phosphatidylinositol 4,5-bisphosphate 3-kinase catalytic subunit alpha isoform (PIK3CA, Homo sapiens, UniProt P42336) | cell-free assay, competition with immobilised ligand | 25 µM | remaining binding | 92% |
| Cc1ccc(NC(=O)c2ccnc(C(F)(F)F)c2)cc1-c1cc(OCCO)nc(N2CCOCC2)c1 | Phosphatidylinositol 4,5-bisphosphate 3-kinase catalytic subunit alpha isoform (PIK3CA, Homo sapiens, UniProt P42336, H1047L) | binding | 1 µM | remaining binding | 98% |
| CO[C@@H]1[C@H](N(C)C(=O)c2ccccc2)C[C@H]2O[C@]1(C)n1c3ccccc3c3c4c(c5c6ccccc6n2c5c31)C(=O)NC4 | PIK3CA M1043I | enzyme activity, inhibitor | 1 µM | inhibition | 1% |
| CN1CCN(C(=O)c2ccc(NC(=O)Nc3ccc(N(C)c4ccnc(Nc5ccc(CS(C)(=O)=O)cc5)n4)cc3)cc2)CC1 | PIK3CA M1043I | binding | 1 µM | remaining binding | 100% |
| CC(C)S(=O)(=O)c1ccc2nccc(Nc3ccc4sc(C5CCCC5)nc4c3)c2c1 | Phosphatidylinositol 4,5-bisphosphate 3-kinase catalytic subunit alpha isoform, with p85 (PIK3CA, Homo sapiens, UniProt P42336) | enzyme activity, inhibitor | 1 µM | activity vs control | 98.5% |
| C=CC(=O)N1CCC[C@@H](n2nc(-c3ccc(Oc4ccccc4)cc3)c3c(N)ncnc32)C1 | Phosphatidylinositol 4,5-bisphosphate 3-kinase catalytic subunit alpha isoform (PIK3CA, Homo sapiens, UniProt P42336, C420R) | enzyme activity, inhibitor | 1 µM | inhibition | 28% |
| C[C@H]1CC[C@H](n2c3cnccc3c3cnc(Nc4ccc5c(n4)CCN(C(=O)CO)C5)nc32)CC1 | Phosphatidylinositol 4,5-bisphosphate 3-kinase catalytic subunit alpha isoform (PIK3CA, Homo sapiens, UniProt P42336, E545K) | cell-free assay | 1 µM | remaining signal | 100% |
| C1=C/COCc2cc(ccc2OCCN2CCCC2)Nc2nccc(n2)-c2cccc(c2)COC/1 | Phosphatidylinositol 4,5-bisphosphate 3-kinase catalytic subunit alpha isoform (PIK3CA, Homo sapiens, UniProt P42336, I800L) | binding | 0.1 µM | remaining binding | 60% |
| CC#CC(=O)N1CCC[C@H]1c1nc(-c2ccc(C(=O)Nc3ccccn3)cc2)c2c(N)nccn12 | Phosphatidylinositol 4,5-bisphosphate 3-kinase catalytic subunit alpha isoform (PIK3CA, Homo sapiens, UniProt P42336, Q546K) | enzyme activity, inhibitor | 1 µM | inhibition | 38% |
